# According to ChEMBL document CHEMBL1141595, “1-(2-Phenoxyphenyl)methanamines: SAR for dual serotonin/noradrenaline reuptake inhibition, metabolic stability and hERG affinity” (Bioorg Med Chem Lett, 2008):
# Target: Sodium-dependent serotonin transporter (Homo sapiens, UniProt P31645)
# Assay: Inhibition of [3H]5HT uptake at human 5HT transporter expressed in HEK293 cells
# Format: cell-based
# Outline: (§1)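 HEK293 cells each expressing one human amine transporter, 7500 cells/well, preincubated 5 min at 25 °C with compound or DMSO vehicle. Uptake was started with tritiated substrate: 5-HT 50 nM (5 min), NA 200 nM (15 min), DA 200 nM (5 min), shaken at 25 °C. Stopped by ice-cold wash and filtration, then scintillation counting.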
# Chain of Sodium-dependent serotonin transporter (P31645 whole entry): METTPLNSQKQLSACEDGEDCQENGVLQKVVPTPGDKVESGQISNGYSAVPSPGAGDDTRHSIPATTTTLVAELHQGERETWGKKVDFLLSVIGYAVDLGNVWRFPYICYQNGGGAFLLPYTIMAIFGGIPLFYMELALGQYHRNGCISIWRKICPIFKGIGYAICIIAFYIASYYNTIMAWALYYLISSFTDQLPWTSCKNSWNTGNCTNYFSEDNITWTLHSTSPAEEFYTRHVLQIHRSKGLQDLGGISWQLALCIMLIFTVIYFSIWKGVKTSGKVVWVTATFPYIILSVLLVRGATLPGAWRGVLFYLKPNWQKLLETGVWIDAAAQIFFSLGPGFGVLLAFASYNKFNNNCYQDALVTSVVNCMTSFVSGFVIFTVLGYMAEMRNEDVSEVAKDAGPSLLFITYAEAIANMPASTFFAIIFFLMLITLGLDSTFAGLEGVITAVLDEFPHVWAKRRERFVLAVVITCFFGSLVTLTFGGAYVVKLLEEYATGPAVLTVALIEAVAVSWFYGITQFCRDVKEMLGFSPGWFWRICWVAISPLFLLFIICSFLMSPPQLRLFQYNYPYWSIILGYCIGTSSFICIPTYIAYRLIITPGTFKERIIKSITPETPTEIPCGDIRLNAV
row,SMILES,IC50 [nM]
1,CNCc1ccccc1Oc1ccc(OC)cc1Cl,22
2,CN(C)Cc1ccccc1Oc1ccccc1,660
3,CNCc1ccccc1Oc1ccc(Cl)cc1Cl,56
4,CN(C)Cc1ccccc1Oc1ccc(F)cc1Cl,32
5,CNCc1ccccc1Oc1ccc(Cl)cc1OC,13
6,CN(C)Cc1ccccc1Oc1ccc(Cl)cc1F,6
7,CN(C)Cc1ccccc1Oc1ccc(Cl)cc1,18
8,CN(C)Cc1ccccc1Oc1cccc(Cl)c1,238
9,CNCc1cc(C(=O)NC)ccc1Oc1ccc(Cl)cc1OC,13
10,CNCc1cc(NS(C)(=O)=O)ccc1Oc1ccc(Cl)cc1C,16
11,CNCc1cc(C(=O)N(C)C)ccc1Oc1ccc(Cl)cc1Cl,11
12,CNCc1cc(C#N)ccc1Oc1ccc(Cl)cc1Cl,28
13,CNCc1cc(C(N)=O)ccc1Oc1ccc(Cl)cc1Cl,37
14,CNCc1cc(C(=O)N(C)C)ccc1Oc1ccc(Cl)cc1C,17
15,CNCc1cc(C(N)=O)ccc1Oc1ccc(Cl)cc1C,7
16,CNCc1cc(C(N)=O)ccc1Oc1ccc(Cl)cc1OC,12
17,CNCc1cc(C#N)ccc1Oc1ccc(Cl)cc1OC,5
18,CN(C)Cc1ccccc1Oc1ccc(Cl)cc1Cl,4
19,CNCc1cc(C(=O)N(C)C)ccc1Oc1ccc(Cl)cc1OC,8
20,CN(C)Cc1ccccc1Oc1ccccc1Cl,282
21,CNCc1ccccc1Oc1ccc(Cl)cc1C,18
22,CNCc1cc(N2CCCS2(=O)=O)ccc1Oc1ccc(Cl)cc1C,10
23,COc1cc(Cl)ccc1Oc1ccccc1CN(C)C,6
24,CNCc1cc(C(=O)NC)ccc1Oc1ccc(Cl)cc1C,14
25,CNCc1cc(C(=O)NC)ccc1Oc1ccc(Cl)cc1Cl,13
26,CNCc1ccccc1Oc1ccc(Cl)cc1F,73
27,CNCc1cc(N2CCCS2(=O)=O)ccc1Oc1ccc(Cl)cc1Cl,12

# Tested on: not listed separately
# Assay: Metabolic stability assessed as intrinsic clearance in human liver microsomes
# Format: ADME, Microsome
row,SMILES,microsomal CLint [µL/min/mg]
1,Cc1cccc(CN(C2CCOCC2)[C@H]2CCNC2)c1C,< 7
2,CN(C)Cc1ccccc1Oc1ccc(F)cc1Cl,219
3,CNCc1ccccc1Oc1ccc(Cl)cc1OC,9
4,CNCc1cc(C(=O)NC)ccc1Oc1ccc(Cl)cc1OC,8
5,CNCc1cc(NS(C)(=O)=O)ccc1Oc1ccc(Cl)cc1C,8
6,CNCc1cc(C(=O)N(C)C)ccc1Oc1ccc(Cl)cc1Cl,13
7,CNCc1cc(C(N)=O)ccc1Oc1ccc(Cl)cc1Cl,8
8,CNCc1cc(C(=O)N(C)C)ccc1Oc1ccc(Cl)cc1C,9
9,CNCc1cc(C(N)=O)ccc1Oc1ccc(Cl)cc1C,8
10,CNCc1cc(C(N)=O)ccc1Oc1ccc(Cl)cc1OC,8
11,CN(C)Cc1ccccc1Oc1ccc(Cl)cc1Cl,223
12,CNCc1cc(C(=O)N(C)C)ccc1Oc1ccc(Cl)cc1OC,15
13,CN(C)Cc1ccccc1Oc1ccccc1Cl,186
14,CNCc1ccccc1Oc1ccc(Cl)cc1C,20
15,CNCc1cc(N2CCCS2(=O)=O)ccc1Oc1ccc(Cl)cc1C,11
16,COc1cc(Cl)ccc1Oc1ccccc1CN(C)C,45
17,CNCc1cc(C(=O)NC)ccc1Oc1ccc(Cl)cc1C,9
18,CNCc1cc(C(=O)NC)ccc1Oc1ccc(Cl)cc1Cl,9
19,CNCc1ccccc1Oc1ccc(Cl)cc1F,22
20,CNCc1cc(N2CCCS2(=O)=O)ccc1Oc1ccc(Cl)cc1Cl,12

# Target: Sodium-dependent dopamine transporter (Homo sapiens, UniProt Q01959)
# Assay: Inhibition of [3H]dopamine uptake at human dopamine transporter expressed in HEK293 cells
# Format: cell-based
# Outline: as §1
# Chain of Sodium-dependent dopamine transporter (Q01959 whole entry): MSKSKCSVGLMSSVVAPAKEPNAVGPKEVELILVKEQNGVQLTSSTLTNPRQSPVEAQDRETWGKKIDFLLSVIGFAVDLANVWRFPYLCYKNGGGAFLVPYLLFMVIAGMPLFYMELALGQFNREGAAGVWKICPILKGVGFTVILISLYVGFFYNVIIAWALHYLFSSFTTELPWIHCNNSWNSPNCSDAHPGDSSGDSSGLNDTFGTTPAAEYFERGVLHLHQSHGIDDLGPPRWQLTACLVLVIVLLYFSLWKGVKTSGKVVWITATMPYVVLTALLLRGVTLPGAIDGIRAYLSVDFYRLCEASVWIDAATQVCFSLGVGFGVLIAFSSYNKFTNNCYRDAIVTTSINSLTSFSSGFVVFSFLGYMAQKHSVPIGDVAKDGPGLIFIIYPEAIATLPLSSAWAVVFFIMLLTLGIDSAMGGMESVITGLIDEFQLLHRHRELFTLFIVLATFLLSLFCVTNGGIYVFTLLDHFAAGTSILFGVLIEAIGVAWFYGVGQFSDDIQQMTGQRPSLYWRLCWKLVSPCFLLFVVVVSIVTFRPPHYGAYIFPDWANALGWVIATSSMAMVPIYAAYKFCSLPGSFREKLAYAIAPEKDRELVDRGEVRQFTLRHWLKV
row,SMILES,IC50 [nM]
1,CNCc1ccccc1Oc1ccc(OC)cc1Cl,5950
2,CNCc1ccccc1Oc1ccc(F)cc1Cl,6510
3,CNCc1ccccc1Oc1ccc(Cl)cc1Cl,506
4,CN(C)Cc1ccccc1Oc1ccc(F)cc1Cl,2130
5,CNCc1ccccc1Oc1ccc(Cl)cc1OC,19600
6,CN(C)Cc1ccccc1Oc1ccc(Cl)cc1F,421
7,CN(C)Cc1ccccc1Oc1ccc(Cl)cc1,124
8,CN(C)Cc1ccccc1Oc1cccc(Cl)c1,194
9,CNCc1cc(C(=O)NC)ccc1Oc1ccc(Cl)cc1OC,15700
10,CNCc1cc(NS(C)(=O)=O)ccc1Oc1ccc(Cl)cc1C,320
11,CNCc1cc(C(=O)N(C)C)ccc1Oc1ccc(Cl)cc1Cl,275
12,CNCc1cc(C#N)ccc1Oc1ccc(Cl)cc1Cl,3010
13,CNCc1cc(C(N)=O)ccc1Oc1ccc(Cl)cc1Cl,1210
14,CNCc1cc(C(=O)N(C)C)ccc1Oc1ccc(Cl)cc1C,172
15,CNCc1cc(C(N)=O)ccc1Oc1ccc(Cl)cc1C,2820
16,CNCc1cc(C(N)=O)ccc1Oc1ccc(Cl)cc1OC,21000
17,CNCc1cc(C#N)ccc1Oc1ccc(Cl)cc1OC,> 40000
18,CN(C)Cc1ccccc1Oc1ccc(Cl)cc1Cl,195
19,CNCc1cc(C(=O)N(C)C)ccc1Oc1ccc(Cl)cc1OC,> 40000
20,CN(C)Cc1ccccc1Oc1ccccc1Cl,2730
21,CNCc1ccccc1Oc1ccc(Cl)cc1C,421
22,CNCc1cc(N2CCCS2(=O)=O)ccc1Oc1ccc(Cl)cc1C,47
23,COc1cc(Cl)ccc1Oc1ccccc1CN(C)C,3780
24,CNCc1cc(C(=O)NC)ccc1Oc1ccc(Cl)cc1C,387
25,CNCc1cc(C(=O)NC)ccc1Oc1ccc(Cl)cc1Cl,800
26,CNCc1cc(N2CCCS2(=O)=O)ccc1Oc1ccc(Cl)cc1Cl,138

# Target: Sodium-dependent noradrenaline transporter (Homo sapiens, UniProt P23975)
# Assay: Inhibition of [3H]NA uptake at human NA transporter expressed in HEK293 cells
# Format: cell-based
# Outline: as §1
# Chain of Sodium-dependent noradrenaline transporter (P23975 whole entry): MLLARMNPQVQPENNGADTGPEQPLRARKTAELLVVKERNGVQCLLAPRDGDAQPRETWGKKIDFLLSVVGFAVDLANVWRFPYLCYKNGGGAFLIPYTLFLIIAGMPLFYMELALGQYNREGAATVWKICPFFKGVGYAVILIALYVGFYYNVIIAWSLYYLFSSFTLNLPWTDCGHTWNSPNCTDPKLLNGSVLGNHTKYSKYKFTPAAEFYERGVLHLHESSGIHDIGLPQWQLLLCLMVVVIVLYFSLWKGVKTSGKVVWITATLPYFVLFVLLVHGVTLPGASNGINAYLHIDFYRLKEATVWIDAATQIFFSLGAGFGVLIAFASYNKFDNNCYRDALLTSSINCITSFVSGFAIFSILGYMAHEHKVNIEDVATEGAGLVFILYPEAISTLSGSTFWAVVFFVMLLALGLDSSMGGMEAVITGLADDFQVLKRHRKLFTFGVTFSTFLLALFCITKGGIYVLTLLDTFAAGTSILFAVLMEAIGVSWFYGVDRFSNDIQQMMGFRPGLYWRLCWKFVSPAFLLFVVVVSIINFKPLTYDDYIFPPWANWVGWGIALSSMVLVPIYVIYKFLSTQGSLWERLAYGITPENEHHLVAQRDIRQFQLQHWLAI
row,SMILES,IC50 [nM]
1,CNCc1ccccc1Oc1ccc(OC)cc1Cl,157
2,CN(C)Cc1ccccc1Oc1ccccc1,70
3,CNCc1ccccc1Oc1ccc(F)cc1Cl,300
4,CNCc1ccccc1Oc1ccc(Cl)cc1Cl,42
5,CN(C)Cc1ccccc1Oc1ccc(F)cc1Cl,46
6,CNCc1ccccc1Oc1ccc(Cl)cc1OC,78
7,CN(C)Cc1ccccc1Oc1ccc(Cl)cc1F,21
8,CN(C)Cc1ccccc1Oc1ccc(Cl)cc1,256
9,CN(C)Cc1ccccc1Oc1cccc(Cl)c1,82
10,CNCc1cc(C(=O)NC)ccc1Oc1ccc(Cl)cc1OC,78
11,CNCc1cc(NS(C)(=O)=O)ccc1Oc1ccc(Cl)cc1C,25
12,CNCc1cc(C(=O)N(C)C)ccc1Oc1ccc(Cl)cc1Cl,33
13,CNCc1cc(C#N)ccc1Oc1ccc(Cl)cc1Cl,> 400
14,CNCc1cc(C(N)=O)ccc1Oc1ccc(Cl)cc1Cl,84
15,CNCc1cc(C(=O)N(C)C)ccc1Oc1ccc(Cl)cc1C,17
16,CNCc1cc(C(N)=O)ccc1Oc1ccc(Cl)cc1C,46
17,CNCc1cc(C(N)=O)ccc1Oc1ccc(Cl)cc1OC,62
18,CNCc1cc(C#N)ccc1Oc1ccc(Cl)cc1OC,> 400
19,CN(C)Cc1ccccc1Oc1ccc(Cl)cc1Cl,11
20,CNCc1cc(C(=O)N(C)C)ccc1Oc1ccc(Cl)cc1OC,32
21,CN(C)Cc1ccccc1Oc1ccccc1Cl,15
22,CNCc1ccccc1Oc1ccc(Cl)cc1C,22
23,CNCc1cc(N2CCCS2(=O)=O)ccc1Oc1ccc(Cl)cc1C,11
24,COc1cc(Cl)ccc1Oc1ccccc1CN(C)C,14
25,CNCc1cc(C(=O)NC)ccc1Oc1ccc(Cl)cc1C,26
26,CNCc1cc(C(=O)NC)ccc1Oc1ccc(Cl)cc1Cl,38
27,CNCc1ccccc1Oc1ccc(Cl)cc1F,429
28,CNCc1cc(N2CCCS2(=O)=O)ccc1Oc1ccc(Cl)cc1Cl,17

# Target: Voltage-gated inwardly rectifying potassium channel KCNH2 (Homo sapiens, UniProt Q12809)
# Assay: Binding affinity to human ERG
# Chain of Voltage-gated inwardly rectifying potassium channel KCNH2 (Q12809 whole entry): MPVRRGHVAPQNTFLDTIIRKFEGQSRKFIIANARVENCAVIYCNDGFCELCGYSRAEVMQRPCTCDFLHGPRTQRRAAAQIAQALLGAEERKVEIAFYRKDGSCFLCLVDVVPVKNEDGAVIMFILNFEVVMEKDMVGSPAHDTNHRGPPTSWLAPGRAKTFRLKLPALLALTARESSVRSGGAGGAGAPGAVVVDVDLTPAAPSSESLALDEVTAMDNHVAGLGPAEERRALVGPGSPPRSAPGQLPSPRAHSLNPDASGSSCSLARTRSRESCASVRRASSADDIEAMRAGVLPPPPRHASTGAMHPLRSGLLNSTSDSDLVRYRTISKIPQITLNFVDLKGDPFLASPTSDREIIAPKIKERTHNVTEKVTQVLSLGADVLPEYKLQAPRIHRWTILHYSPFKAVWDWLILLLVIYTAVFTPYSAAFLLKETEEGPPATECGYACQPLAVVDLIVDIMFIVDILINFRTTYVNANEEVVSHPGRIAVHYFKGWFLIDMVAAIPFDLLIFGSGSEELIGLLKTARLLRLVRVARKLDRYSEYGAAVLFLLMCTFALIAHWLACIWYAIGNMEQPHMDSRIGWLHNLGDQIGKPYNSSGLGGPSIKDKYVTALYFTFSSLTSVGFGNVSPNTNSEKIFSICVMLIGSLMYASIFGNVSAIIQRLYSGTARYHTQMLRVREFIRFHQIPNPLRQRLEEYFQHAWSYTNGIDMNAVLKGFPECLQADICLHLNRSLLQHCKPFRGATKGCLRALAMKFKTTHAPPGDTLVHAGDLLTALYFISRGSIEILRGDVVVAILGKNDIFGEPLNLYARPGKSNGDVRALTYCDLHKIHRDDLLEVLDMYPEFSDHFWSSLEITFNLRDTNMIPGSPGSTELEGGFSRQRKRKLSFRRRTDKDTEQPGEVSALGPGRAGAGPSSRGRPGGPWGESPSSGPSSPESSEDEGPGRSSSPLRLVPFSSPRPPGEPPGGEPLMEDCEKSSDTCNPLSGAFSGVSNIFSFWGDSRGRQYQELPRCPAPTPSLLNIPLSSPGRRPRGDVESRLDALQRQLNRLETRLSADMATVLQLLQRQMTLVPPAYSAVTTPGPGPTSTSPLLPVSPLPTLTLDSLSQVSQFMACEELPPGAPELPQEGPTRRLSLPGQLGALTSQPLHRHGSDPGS
row,SMILES,Ki [nM]
1,CNCc1ccccc1Oc1ccc(Cl)cc1OC,4380
2,CNCc1cc(C(=O)NC)ccc1Oc1ccc(Cl)cc1OC,> 7500
3,CNCc1cc(NS(C)(=O)=O)ccc1Oc1ccc(Cl)cc1C,7250
4,CNCc1cc(C#N)ccc1Oc1ccc(Cl)cc1Cl,2210
5,CNCc1cc(C(=O)N(C)C)ccc1Oc1ccc(Cl)cc1C,3750
6,CNCc1cc(C(N)=O)ccc1Oc1ccc(Cl)cc1OC,> 7500
7,CNCc1cc(N2CCCS2(=O)=O)ccc1Oc1ccc(Cl)cc1C,1590
8,COc1cc(Cl)ccc1Oc1ccccc1CN(C)C,> 7500
9,CNCc1cc(C(=O)NC)ccc1Oc1ccc(Cl)cc1Cl,1760
10,CNCc1ccccc1Oc1ccc(Cl)cc1F,5930

# Tested on: not listed separately
# Assay: Membrane permeability by PAMPA assay
# Format: ADME
row,SMILES,Papp [×10⁻⁶ cm/s]
1,CNCc1cc(C(=O)NC)ccc1Oc1ccc(Cl)cc1OC,14
2,CNCc1cc(NS(C)(=O)=O)ccc1Oc1ccc(Cl)cc1C,2.2
3,CNCc1cc(C(=O)N(C)C)ccc1Oc1ccc(Cl)cc1Cl,14
4,CNCc1cc(C(N)=O)ccc1Oc1ccc(Cl)cc1Cl,10
5,CNCc1cc(C(=O)N(C)C)ccc1Oc1ccc(Cl)cc1C,19
6,CNCc1cc(C(N)=O)ccc1Oc1ccc(Cl)cc1OC,11
7,CNCc1cc(C(=O)N(C)C)ccc1Oc1ccc(Cl)cc1OC,15
8,CNCc1cc(N2CCCS2(=O)=O)ccc1Oc1ccc(Cl)cc1C,2.7
